# Data from ChEMBL document CHEMBL2417369, “Synthesis and evaluation of heteroaryl substituted diazaspirocycles as scaffolds to probe the ATP-binding site of protein kinases” (Bioorg Med Chem, 2013).
# pIC50: −log10 of the molar value.
# Assays:
# [1] = biological target: Platelet-derived growth factor receptor (Homo sapiens) (UniProt P09619+P16234); experiment: Inhibition of PDGFR (unknown origin) at 30 uM by microfluidic mobility shift assay relative to control; assay type: protein-complex assay
# Outline: (§1)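 Single-point screen at 30 µM test compound across a 24-kinase panel in a microfluidic assay format. ATP was set near each enzyme's Km,[ATP]. […] The pan-AGC inhibitor H-89 served as an internal control on every assay plate.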
# [2] = biological target: Mitogen-activated protein kinase 1 (Homo sapiens, UniProt P28482); experiment: Inhibition of MAPK2 (unknown origin) at 30 uM by microfluidic mobility shift assay relative to control; outline: as §1
# Mitogen-activated protein kinase 1, sequence (P28482 whole entry): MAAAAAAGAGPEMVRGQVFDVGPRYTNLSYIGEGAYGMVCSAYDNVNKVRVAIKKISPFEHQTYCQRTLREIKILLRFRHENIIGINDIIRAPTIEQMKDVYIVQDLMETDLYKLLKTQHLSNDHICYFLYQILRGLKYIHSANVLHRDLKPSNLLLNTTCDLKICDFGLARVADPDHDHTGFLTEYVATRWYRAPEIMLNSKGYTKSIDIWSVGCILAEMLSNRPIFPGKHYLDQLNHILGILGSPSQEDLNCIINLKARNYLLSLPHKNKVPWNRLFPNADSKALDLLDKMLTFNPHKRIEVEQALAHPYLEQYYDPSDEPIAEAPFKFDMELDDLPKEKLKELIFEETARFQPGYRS
# Homo sapiens [3] = species on record: Homo sapiens; experiment: Inhibition of CAMK2 (unknown origin) at 30 uM by microfluidic mobility shift assay relative to control; outline: as §1
# [4] = biological target: T1, Serine/threonine-protein kinase D1 (Homo sapiens) (UniProt Q15139); experiment: Inhibition of PKD1 (unknown origin) at 30 uM by microfluidic mobility shift assay relative to control
# T1 sequence (whole entry): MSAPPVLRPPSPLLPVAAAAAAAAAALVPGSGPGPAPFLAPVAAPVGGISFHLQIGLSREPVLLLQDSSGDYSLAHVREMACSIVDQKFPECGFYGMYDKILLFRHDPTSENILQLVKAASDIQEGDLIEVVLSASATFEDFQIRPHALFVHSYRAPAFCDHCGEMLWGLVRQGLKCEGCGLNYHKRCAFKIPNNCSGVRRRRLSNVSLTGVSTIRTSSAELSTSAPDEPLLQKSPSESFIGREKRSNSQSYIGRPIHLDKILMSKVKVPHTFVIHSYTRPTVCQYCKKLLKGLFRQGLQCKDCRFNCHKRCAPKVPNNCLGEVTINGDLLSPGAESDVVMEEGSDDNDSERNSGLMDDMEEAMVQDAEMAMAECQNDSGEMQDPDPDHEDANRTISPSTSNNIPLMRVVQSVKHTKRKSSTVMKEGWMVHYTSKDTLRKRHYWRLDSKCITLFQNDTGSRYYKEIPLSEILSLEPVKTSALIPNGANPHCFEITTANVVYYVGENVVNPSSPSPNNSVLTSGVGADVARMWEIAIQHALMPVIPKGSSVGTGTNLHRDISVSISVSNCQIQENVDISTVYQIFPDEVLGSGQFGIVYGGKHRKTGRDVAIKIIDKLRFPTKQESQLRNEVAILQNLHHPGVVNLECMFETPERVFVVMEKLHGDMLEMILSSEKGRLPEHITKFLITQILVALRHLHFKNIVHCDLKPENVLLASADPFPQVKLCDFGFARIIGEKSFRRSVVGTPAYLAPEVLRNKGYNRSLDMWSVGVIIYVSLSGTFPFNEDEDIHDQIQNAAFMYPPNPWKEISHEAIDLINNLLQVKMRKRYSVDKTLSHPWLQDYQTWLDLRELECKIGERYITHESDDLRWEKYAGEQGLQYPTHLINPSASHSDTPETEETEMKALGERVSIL
# Outline: (§2)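 Single-point screen against a 24-kinase panel in a commercial microfluidic assay format. Compounds were tested at 30 µM, with ATP at approximately the Km,[ATP] of each enzyme. H-89 was included on each assay plate as an internal control.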
# Homo sapiens [5] = species on record: Homo sapiens; experiment: Inhibition of PKGbeta (unknown origin) at 30 uM by microfluidic mobility shift assay relative to control; outline: as §2
# [6] = biological target: Ribosomal protein S6 kinase beta-1 (Homo sapiens) (UniProt P23443); experiment: Inhibition of p70S6K (unknown origin) at 30 uM by microfluidic mobility shift assay relative to control; outline: as §2
# Ribosomal protein S6 kinase beta-1 (Homo sapiens), sequence (P23443 whole entry, looked up): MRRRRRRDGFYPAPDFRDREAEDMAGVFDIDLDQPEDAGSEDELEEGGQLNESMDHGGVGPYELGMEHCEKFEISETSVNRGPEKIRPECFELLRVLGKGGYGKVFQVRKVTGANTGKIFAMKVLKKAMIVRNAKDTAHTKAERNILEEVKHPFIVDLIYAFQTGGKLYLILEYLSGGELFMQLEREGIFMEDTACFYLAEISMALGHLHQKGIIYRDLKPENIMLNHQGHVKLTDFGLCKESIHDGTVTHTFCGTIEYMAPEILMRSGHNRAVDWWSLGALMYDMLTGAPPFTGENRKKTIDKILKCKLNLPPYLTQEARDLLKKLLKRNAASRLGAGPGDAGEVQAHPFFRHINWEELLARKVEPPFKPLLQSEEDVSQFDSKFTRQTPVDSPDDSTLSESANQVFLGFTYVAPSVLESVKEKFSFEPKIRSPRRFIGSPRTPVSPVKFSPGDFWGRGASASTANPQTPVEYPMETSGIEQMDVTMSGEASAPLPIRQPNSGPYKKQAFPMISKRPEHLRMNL
# [7] = biological target: Protein kinase C theta type (Homo sapiens) (UniProt Q04759); experiment: Inhibition of PKCtheta (unknown origin) at 30 uM by microfluidic mobility shift assay relative to control; outline: as §2
# Protein kinase C theta type (Homo sapiens), sequence (Q04759 whole entry, looked up): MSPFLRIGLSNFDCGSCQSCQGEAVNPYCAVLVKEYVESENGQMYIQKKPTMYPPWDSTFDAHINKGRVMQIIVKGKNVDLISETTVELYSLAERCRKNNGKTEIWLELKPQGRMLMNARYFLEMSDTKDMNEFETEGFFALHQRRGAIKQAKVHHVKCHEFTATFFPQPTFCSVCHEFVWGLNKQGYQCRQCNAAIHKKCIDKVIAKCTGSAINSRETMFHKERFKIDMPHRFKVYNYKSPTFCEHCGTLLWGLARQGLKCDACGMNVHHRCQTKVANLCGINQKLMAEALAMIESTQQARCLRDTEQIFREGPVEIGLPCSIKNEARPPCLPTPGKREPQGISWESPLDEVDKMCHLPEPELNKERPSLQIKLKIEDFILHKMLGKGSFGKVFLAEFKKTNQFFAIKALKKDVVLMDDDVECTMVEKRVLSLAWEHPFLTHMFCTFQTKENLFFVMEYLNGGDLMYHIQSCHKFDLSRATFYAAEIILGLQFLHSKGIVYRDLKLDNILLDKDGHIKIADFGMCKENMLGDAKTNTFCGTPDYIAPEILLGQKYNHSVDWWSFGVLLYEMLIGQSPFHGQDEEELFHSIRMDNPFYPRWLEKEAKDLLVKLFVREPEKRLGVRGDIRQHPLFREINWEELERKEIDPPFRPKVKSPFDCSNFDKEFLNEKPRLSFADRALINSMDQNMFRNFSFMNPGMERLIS
# [8] = biological target: T2, Protein kinase C epsilon type (Homo sapiens) (UniProt Q02156); experiment: Inhibition of PKCepsilon (unknown origin) at 30 uM by microfluidic mobility shift assay relative to control; outline: as §2
# T2 sequence (whole entry): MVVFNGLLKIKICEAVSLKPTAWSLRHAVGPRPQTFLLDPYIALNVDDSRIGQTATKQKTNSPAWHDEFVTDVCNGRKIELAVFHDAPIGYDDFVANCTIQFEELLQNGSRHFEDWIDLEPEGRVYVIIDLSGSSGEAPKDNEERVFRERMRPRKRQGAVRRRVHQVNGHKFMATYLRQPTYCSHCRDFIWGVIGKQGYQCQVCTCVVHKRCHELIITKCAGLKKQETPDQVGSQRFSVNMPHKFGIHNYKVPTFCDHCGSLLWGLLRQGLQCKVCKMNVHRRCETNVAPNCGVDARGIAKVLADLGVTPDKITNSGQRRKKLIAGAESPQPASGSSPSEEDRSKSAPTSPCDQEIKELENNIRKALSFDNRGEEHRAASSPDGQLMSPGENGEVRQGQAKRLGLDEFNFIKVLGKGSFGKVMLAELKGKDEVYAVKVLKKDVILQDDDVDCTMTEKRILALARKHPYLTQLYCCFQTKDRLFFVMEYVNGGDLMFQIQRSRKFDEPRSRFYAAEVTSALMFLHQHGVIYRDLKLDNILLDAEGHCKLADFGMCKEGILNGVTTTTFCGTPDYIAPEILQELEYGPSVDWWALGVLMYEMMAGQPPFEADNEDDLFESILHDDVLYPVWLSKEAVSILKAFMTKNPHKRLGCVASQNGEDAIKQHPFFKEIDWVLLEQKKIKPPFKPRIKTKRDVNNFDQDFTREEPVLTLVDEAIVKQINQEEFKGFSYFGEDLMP
# [9] = biological target: Protein kinase C alpha type (Homo sapiens) (UniProt P17252); experiment: Inhibition of PKCalpha (unknown origin) at 30 uM by microfluidic mobility shift assay relative to control; outline: as §1
# [10] = biological target: Aurora kinase B (Homo sapiens) (UniProt Q96GD4); experiment: Inhibition of AURB (unknown origin) at 30 uM by microfluidic mobility shift assay relative to control; outline: as §1
# Aurora kinase B (Homo sapiens), sequence (Q96GD4 whole entry): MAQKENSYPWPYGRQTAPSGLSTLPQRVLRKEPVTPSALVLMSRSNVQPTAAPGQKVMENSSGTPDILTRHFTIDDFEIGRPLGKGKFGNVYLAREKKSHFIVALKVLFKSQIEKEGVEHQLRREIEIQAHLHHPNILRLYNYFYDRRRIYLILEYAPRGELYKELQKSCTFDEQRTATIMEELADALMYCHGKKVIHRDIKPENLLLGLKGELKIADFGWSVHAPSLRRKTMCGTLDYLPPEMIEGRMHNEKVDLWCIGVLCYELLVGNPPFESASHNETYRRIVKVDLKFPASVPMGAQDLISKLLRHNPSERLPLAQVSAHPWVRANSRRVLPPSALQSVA
# [11] = biological target: RAF proto-oncogene serine/threonine-protein kinase (Homo sapiens) (UniProt P04049); experiment: Inhibition of c-RAF (unknown origin) at 30 uM by microfluidic mobility shift assay relative to control; outline: as §2
# RAF proto-oncogene serine/threonine-protein kinase (Homo sapiens), sequence (P04049 whole entry): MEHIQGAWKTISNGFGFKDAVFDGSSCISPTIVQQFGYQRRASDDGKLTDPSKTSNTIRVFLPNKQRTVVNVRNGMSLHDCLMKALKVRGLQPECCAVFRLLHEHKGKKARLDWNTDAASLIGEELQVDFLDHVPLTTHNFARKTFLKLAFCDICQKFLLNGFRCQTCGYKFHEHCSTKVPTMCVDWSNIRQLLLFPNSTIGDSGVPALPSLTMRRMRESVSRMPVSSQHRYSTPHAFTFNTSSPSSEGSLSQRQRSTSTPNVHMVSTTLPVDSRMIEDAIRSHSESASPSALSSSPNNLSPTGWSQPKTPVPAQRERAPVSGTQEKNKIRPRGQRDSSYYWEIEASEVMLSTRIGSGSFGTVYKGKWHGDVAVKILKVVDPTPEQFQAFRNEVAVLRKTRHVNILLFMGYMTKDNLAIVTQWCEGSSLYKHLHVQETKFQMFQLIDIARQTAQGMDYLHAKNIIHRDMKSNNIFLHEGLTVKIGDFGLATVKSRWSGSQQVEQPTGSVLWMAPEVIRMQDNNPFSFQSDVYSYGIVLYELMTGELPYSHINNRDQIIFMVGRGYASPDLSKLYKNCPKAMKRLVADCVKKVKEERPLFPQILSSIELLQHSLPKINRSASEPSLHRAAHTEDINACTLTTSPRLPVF
# [12] = Inhibition of PKA (unknown origin) using LRRASLG as substrate after 1 hr by fluorescence assay; set-up: species or system Homo sapiens
Compound,inhibition [1],inhibition [2],inhibition (Homo sapiens [3]),inhibition [4],inhibition (Homo sapiens [5]),inhibition [6],inhibition [7],inhibition [8],inhibition [9],inhibition [10],inhibition [11],pIC50 [12]
c1ccc(CC2CCC3(CCN(c4ncnc5[nH]cnc45)CC3)NC2)cc1 (racemic),28%,15%,9%,12%,86%,47%,17%,24%,35%,73%,11%,–
c1nc(N2CCC3(CCCCN3)CC2)c2nc[nH]c2n1,–,–,–,–,–,–,–,–,–,–,–,6.00
c1ccc(CC2CCNC3(CCN(c4ncnc5[nH]cnc45)CC3)C2)cc1 (racemic),20%,6%,17%,72%,98%,98%,75%,64%,78%,66%,15%,7.51
O=S(=O)(c1cccc2cnccc12)N1CCCC2(CCCNC2)C1 (stereo not drawn),–,–,–,–,–,–,–,–,–,–,–,5.44
c1ccc(C2CCNC3(CCN(c4ncnc5[nH]cnc45)CC3)C2)cc1 (racemic),29%,9%,13%,44%,99%,95%,77%,66%,59%,64%,13%,6.83
c1nc(N2CCC3(CCCNC3)CC2)c2nc[nH]c2n1,–,–,–,–,–,–,–,–,–,–,–,7.10
